Data published in ChEMBL document CHEMBL1143668, “Reversal of P-glycoprotein-mediated multidrug resistance by sipholane triterpenoids” (J Nat Prod, 2007).

Experiments:
Type in all cases: functional, cell-based
[1] = Cytotoxicity against KB-3-1 cells after 68 hrs by MTT assay; conditions: Homo sapiens, KB 3-1, 68 h
In short: (§1)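 Human epidermoid carcinoma KB-3-1 (parental) and sublines: KB/MRP1 (MRP1 cDNA-transfected), KB-CV60 (kept in 1 μg/mL cepharanthine + 60 ng/mL vincristine), KB-C2 (kept in 2 μg/mL colchicine). DMEM with 10% bovine serum, 37 °C, 5% CO₂. Seeded at 4×10^4 (KB-3-1), 5×10^4 (KB/MRP1) or 7.5×10^4 cells/mL (KB-CV60, KB-C2). Compound dilution series for 68 h, then MTT 4 h. Formazan dissolved in DMSO, A570. IC50 from survival curves by the Bliss method.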

[2] = Cytotoxicity against KB-C2 cells overexpressing P-gp after 68 hrs by MTT assay; conditions: Homo sapiens, KB-C2, 68 h; in short: as §1
KB 3-1 = assay: Reversal of P-gp-mediated multidrug resistance to Cytotoxicity of colchicine against human KB-3-1 cells at 5 uM after 68 hrs by MTT assay; conditions: KB 3-1, 68 h
In short: (§2)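 KB-3-1 seeded at 4×10^4 cells/mL, KB-C2 at 7.5×10^4 cells/mL (KB-C2 kept in 2 μg/mL colchicine). MTT added for 4 h, DMSO solubilization, A570. IC50 by the Bliss method. Fold-resistance = IC50 / colchicine IC50 in KB-3-1. Mean ± SD, three independent experiments in triplicate.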

KB = assay: Cytotoxicity against KB cells expressing MRP1 after 68 hrs by MTT assay; conditions: Homo sapiens; in short: as §1
[3] = Reversal of P-gp-mediated multidrug resistance to Cytotoxicity of colchicine against human KB-C2 cells at 5 uM after 68 hrs by MTT assay; conditions: KB-C2, 68 h; in short: as §2
[4] = Cytotoxicity against KB-CV60 cells expressing MRP1 after 68 hrs by MTT assay; conditions: Homo sapiens, KB-CV60, 68 h; in short: as §1

Row | Compound | IC50 [1] [µM] | IC50 [2] [µM] | IC50 (KB 3-1) [µM] | IC50 (KB) [µM] | IC50 [3] [µM] | IC50 [4] [µM]
1 | CC1(C)O[C@@H]2CC[C@](C)(O)[C@H](CC[C@@]34O[C@]3(C)[C@H](O)CC3C(CC[C@@]3(C)O)C4(C)C)[C@@]2(C)CC[C@H]1O (stereo partly drawn) [SIPHOLENOL I] | > 50 | > 50 | 0.0086 | > 50 | 2.87 | > 50
2 | CC1=CCC2C(CC[C@@]2(C)O)C(C)(C)C1CC[C@@H]1[C@@]2(C)CC[C@@H](O)C(C)(C)O[C@@H]2CC[C@]1(C)O (stereo partly drawn) [SIPHOLENOL A] | > 50 | > 50 | 0.005 | > 50 | 0.21 | > 50
3 | CC1(C)O[C@@H]2CC[C@](C)(O)[C@H](CCC3C(CO)=CCC4C(CC[C@@]4(C)O)C3(C)C)[C@@]2(C)CCC1=O (stereo partly drawn) | > 50 | > 50 | 0.0063 | > 50 | 6 | > 50
4 | CC1=CCC2C(CC[C@@]2(C)O)C(C)(C)C1CC[C@@H]1[C@@]2(C)CCC(=O)C(C)(C)O[C@@H]2CC[C@]1(C)O (stereo partly drawn) [SIPHOLENONE A] | > 50 | > 50 | 0.0052 | > 50 | 0.93 | > 50
5 | CC1(C)O[C@@H]2CC[C@](C)(O)[C@H](CCC3C(C=O)=CCC4C(CC[C@@]4(C)O)C3(C)C)[C@@]2(C)CCC1=O (stereo partly drawn) | > 50 | > 50 | 0.0056 | > 50 | 6.32 | > 50
6 | CC1(C)C(CC[C@@H]2[C@@]3(C)CC[C@@H](O)C(C)(C)O[C@@H]3CC[C@]2(C)O)C(C=O)=CCC2C1CC[C@@]2(C)O (stereo partly drawn) | > 50 | > 50 | 0.005 | > 50 | 2.85 | > 50
7 | CC1(C)C(CC[C@@H]2[C@@]3(C)CC[C@@H](O)C(C)(C)O[C@@H]3CC[C@]2(C)O)C(CO)=CCC2C1CC[C@@]2(C)O (stereo partly drawn) [28-HYDROXYSIPHOLENOL A] | > 50 | > 50 | 0.0059 | > 50 | 5.07 | > 50
8 | CC1=C(CC[C@@H]2[C@@]3(C)CC[C@@H](O)C(C)(C)O[C@@H]3CC[C@]2(C)O)[C@](C)(C/C=C/C(C)(C)O)[C@H](O)CC1 [SIPHONELLINOL C] | > 50 | > 50 | 0.0078 | > 50 | 1.48 | > 50
